Results from ChEMBL document CHEMBL3779833, “Hydroxyurea derivatives of irofulven with improved antitumor efficacy” (Bioorg Med Chem Lett, 2016).
The source made the active and inactive calls. The calls are words filed in the database; no cut-off is given here.

Key:
[1] = Cytotoxicity against human CHRF-288-11 cells after 48 hrs by trypan blue exclusion assay; type: cell-based
Method in brief: (§1)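 Cells exposed to drug for 48 h; growth measured by trypan blue exclusion. IC50 is the concentration giving 50% growth inhibition; values reported in nM.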

[2] = Cytotoxicity against human MV522 cells after 48 hrs by trypan blue exclusion assay; type: functional, cell-based; settings: MV522, 48 h; method in brief: as §1
[3] = Cytotoxicity against human DU145 cells after 48 hrs by sulforhodamine B assay; type: functional, cell-based; settings: DU-145, 48 h, read-out: pIC50 (converted)
[4] = Cytotoxicity against human BT549 cells after 48 hrs by sulforhodamine B assay; type: functional, cell-based; settings: BT-549, 48 h
[5] = test system: NCI-H23; assay: Cytotoxicity against human NCI-H23 cells after 48 hrs by sulforhodamine B assay; type: functional, cell-based; settings: NCI-H23, 48 h
[6] = Cytotoxicity against human SF539 cells after 48 hrs by sulforhodamine B assay; type: functional, cell-based; settings: SF-539, 48 h
[7] = Cytotoxicity against human OVCAR4 cells after 48 hrs by sulforhodamine B assay; type: functional, cell-based; settings: OVCAR-4, 48 h
[8] = test system: NCI-H460; assay: Cytotoxicity against human NCI-H460 cells after 48 hrs by sulforhodamine B assay; type: functional, cell-based; settings: NCI-H460, 48 h, read-out: pIC50 (converted)
[9] = Cytotoxicity against human HOP62 cells after 48 hrs by sulforhodamine B assay; type: functional, cell-based; settings: HOP-62, 48 h
[10] = Cytotoxicity against human SNB19 cells after 48 hrs by sulforhodamine B assay; type: functional, cell-based; settings: SNB-19, 48 h
[11] = Cytotoxicity against human SKOV3 cells after 48 hrs by sulforhodamine B assay; type: functional, cell-based; settings: SK-OV-3, 48 h
[12] = test system: ACHN; assay: Cytotoxicity against human ACHN cells after 48 hrs by sulforhodamine B assay; type: functional, cell-based
[13] = Cytotoxicity against human Hs 578T cells after 48 hrs by sulforhodamine B assay; type: functional, cell-based
[14] = test system: KM12; assay: Cytotoxicity against human KM12 cells after 48 hrs by sulforhodamine B assay; type: functional, cell-based; settings: KM12, 48 h
[15] = Cytotoxicity against human IGROV1 cells after 48 hrs by sulforhodamine B assay; type: functional, cell-based; settings: IGROV-1, 48 h
[16] = Cytotoxicity against human UO31 cells after 48 hrs by sulforhodamine B assay; type: functional, cell-based; settings: UO-31, 48 h
[17] = Cytotoxicity against human OVCAR3 cells after 48 hrs by sulforhodamine B assay; type: functional, cell-based; settings: OVCAR-3, 48 h
[18] = test system: NCI-H226; assay: Cytotoxicity against human NCI-H226 cells after 48 hrs by sulforhodamine B assay; type: functional, cell-based; settings: NCI-H226, 48 h
[19] = test system: A549; assay: Cytotoxicity against human A549 cells after 48 hrs by sulforhodamine B assay; type: functional, cell-based; settings: A549, 48 h, read-out: pIC50 (converted)
[20] = Cytotoxicity against human HCC2998 cells after 48 hrs by sulforhodamine B assay; type: functional, cell-based; settings: HCC 2998, 48 h
[21] = test system: SK-MEL-5; assay: Cytotoxicity against human SK-MEL-5 cells after 48 hrs by sulforhodamine B assay; type: functional, cell-based; settings: SK-MEL-5, 48 h
[22] = test system: U-251; assay: Cytotoxicity against human U251 cells after 48 hrs by sulforhodamine B assay; type: functional, cell-based; settings: U-251, 48 h
[23] = test system: Malme-3M; assay: Cytotoxicity against human MALME-3M cells after 48 hrs by sulforhodamine B assay; type: functional, cell-based
[24] = Cytotoxicity against human LOXIMVI cells after 48 hrs by sulforhodamine B assay; type: functional, cell-based; settings: LOX IMVI
[25] = Cytotoxicity against human Caki1 cells after 48 hrs by sulforhodamine B assay; type: functional, cell-based; settings: CAKI-1, 48 h
[26] = test system: NCI-H522; assay: Cytotoxicity against human NCI-H522 cells after 48 hrs by sulforhodamine B assay; type: functional, cell-based; settings: NCI-H522, 48 h
[27] = Cytotoxicity against human UACC257 cells after 48 hrs by sulforhodamine B assay; type: functional, cell-based; settings: UACC-257, 48 h
[28] = test system: SN12C; assay: Cytotoxicity against human SN12C cells after 48 hrs by sulforhodamine B assay; type: functional, cell-based
[29] = test system: A498; assay: Cytotoxicity against human A498 cells after 48 hrs by sulforhodamine B assay; type: functional, cell-based; settings: A498, 48 h
[30] = test system: EKVX; assay: Cytotoxicity against human EKVX cells after 48 hrs by sulforhodamine B assay; type: functional, cell-based
[31] = test system: M14; assay: Cytotoxicity against human M14 cells after 48 hrs by sulforhodamine B assay; type: functional, cell-based; settings: M14, 48 h
[32] = Selectivity index, ratio of IC50 for human CHRF-288-11 cells to IC50 for human MV522 cells; type: functional
Method in brief: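 Ratio of the IC50 in megakaryocytic CHRF 288-11 (non-target) cells to the IC50 in MV522 adenocarcinoma (target) cells.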

[33] = test system: MV522; assay: Antitumor activity against human MV522 cells xenografted in Balb/c nu/nu mouse assessed as inhibition of tumor growth at 10 mg/kg, ip administered thrice a week for 3 weeks; type: functional, organism-based
Method in brief: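 MV522 tumour xenografts in Balb/c nu/nu mice; drugs given intraperitoneally 3 times a week for 3 consecutive weeks at 10 mg/kg, the dose compared across agents; N = 8 per group.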

[34] = Cytotoxicity against human HCT116 cells after 48 hrs by sulforhodamine B assay; type: functional, cell-based; settings: HCT-116, 48 h
[35] = Cytotoxicity against human TK10 cells after 48 hrs by sulforhodamine B assay; type: functional, cell-based; settings: TK-10, 48 h
[36] = Cytotoxicity against human COLO205 cells after 48 hrs by sulforhodamine B assay; type: functional, cell-based; settings: COLO 205, 48 h
[37] = test system: NCI-H322M; assay: Cytotoxicity against human NCI-H322M cells after 48 hrs by sulforhodamine B assay; type: functional, cell-based
[38] = test system: MDA-MB-231; assay: Cytotoxicity against human MDA-MB-231 cells after 48 hrs by sulforhodamine B assay; type: functional, cell-based; settings: MDA-MB-231, 48 h
[39] = Cytotoxicity against human HOP92 cells after 48 hrs by sulforhodamine B assay; type: functional, cell-based; settings: HOP-92, 48 h
[40] = Cytotoxicity against human NCI-ADR-RES cells after 48 hrs by sulforhodamine B assay; type: functional, cell-based
[41] = Cytotoxicity against human SW620 cells after 48 hrs by sulforhodamine B assay; type: functional, cell-based; settings: SW-620, 48 h
[42] = test system: HT-29; assay: Cytotoxicity against human HT-29 cells after 48 hrs by sulforhodamine B assay; type: functional, cell-based; settings: HT-29, 48 h
[43] = test system: MCF7; assay: Cytotoxicity against human MCF7 cells after 48 hrs by sulforhodamine B assay; type: functional, cell-based; settings: MCF7, 48 h
[44] = test system: T47D; assay: Cytotoxicity against human T47D cells after 48 hrs by sulforhodamine B assay; type: functional, cell-based
[45] = Cytotoxicity against human RXF393 cells after 48 hrs by sulforhodamine B assay; type: functional, cell-based; settings: RXF 393, 48 h
[46] = Cytotoxicity against human OVCAR8 cells after 48 hrs by sulforhodamine B assay; type: functional, cell-based; settings: OVCAR-8, 48 h
[47] = Cytotoxicity against human PC3 cells after 48 hrs by sulforhodamine B assay; type: functional, cell-based; settings: PC-3, 48 h
[48] = test system: SK-MEL-28; assay: Cytotoxicity against human SK-MEL-28 cells after 48 hrs by sulforhodamine B assay; type: functional, cell-based; settings: SK-MEL-28, 48 h
[49] = test system: MDA-MB-435; assay: Cytotoxicity against human MDA-MB-435 cells after 48 hrs by sulforhodamine B assay; type: functional, cell-based; settings: MDA-MB-435, 48 h
[50] = Cytotoxicity against human OVCAR5 cells after 48 hrs by sulforhodamine B assay; type: functional, cell-based; settings: OVCAR-5, 48 h
[51] = test system: SK-MEL-2; assay: Cytotoxicity against human SK-MEL-2 cells after 48 hrs by sulforhodamine B assay; type: functional, cell-based; settings: SK-MEL-2, 48 h
[52] = test system: 786-0; assay: Cytotoxicity against human 786-0 cells after 48 hrs by sulforhodamine B assay; type: functional, cell-based; settings: 786-0, 48 h
[53] = Cytotoxicity against human HCT15 cells after 48 hrs by sulforhodamine B assay; type: functional, cell-based; settings: HCT-15, 48 h
[54] = Cytotoxicity against human SF295 cells after 48 hrs by sulforhodamine B assay; type: functional, cell-based; settings: SF-295, 48 h
[55] = Cytotoxicity against human SNB75 cells after 48 hrs by sulforhodamine B assay; type: functional, cell-based; settings: SNB-75, 48 h
[56] = Cytotoxicity against human SF268 cells after 48 hrs by sulforhodamine B assay; type: functional, cell-based; settings: SF-268, 48 h

## CC(=O)ON(CC1=C(C)C=C2C(=O)[C@](C)(O)C3(CC3)C(C)=C21)C(N)=O
[1]
  IC50: 1900 nM

## NC(=O)NO [HYDROXYUREA]
[2]
  IC50: > 650000 nM

## CC1=C(CO)C2=C(C)C3(CC3)[C@@](C)(O)C(=O)C2=C1 [IROFULVEN]
[3]
  IC50: < 100 nM
[4]
  IC50: 316 nM
[5]
  IC50: 79.4 nM
[6]
  IC50: 158 nM
[7]
  IC50: 251 nM
[8]
  IC50: < 50.1 nM
[9]
  IC50: 158 nM
[10]
  IC50: 316 nM
[11]
  IC50: 251 nM
[12]
  IC50: 251 nM
[13]
  IC50: 316 nM
[14]
  IC50: 631 nM
[15]
  IC50: 158 nM
[16]
  IC50: 200 nM
[17]
  IC50: 251 nM
[18]
  IC50: 200 nM
[19]
  IC50: < 126 nM
[1]
  IC50: 290 nM
[20]
  IC50: 158 nM
[21]
  IC50: 158 nM
[22]
  IC50: 316 nM
[2]
  IC50: 70 nM
[23]
  IC50: 200 nM
[24]
  IC50: 631 nM
[25]
  IC50: 251 nM
[26]
  IC50: 158 nM
[27]
  IC50: 251 nM
[28]
  IC50: 398 nM
[29]
  IC50: 200 nM
[30]
  IC50: 200 nM
[31]
  IC50: 251 nM
[32]
  Ratio IC50: 4.1
[33]
  TGI: Active
[34]
  IC50: 200 nM
[35]
  IC50: 251 nM
[36]
  IC50: 158 nM
[37]
  IC50: 251 nM
[38]
  IC50: 316 nM
[39]
  IC50: 316 nM
[40]
  IC50: 251 nM
[41]
  IC50: 631 nM
[42]
  IC50: 251 nM
[43]
  IC50: 251 nM
[44]
  IC50: 200 nM
[45]
  IC50: 50.1 nM
[46]
  IC50: 200 nM
[47]
  IC50: 251 nM
[48]
  IC50: 631 nM
[49]
  IC50: 1580 nM
[50]
  IC50: 158 nM
[51]
  IC50: 200 nM
[52]
  IC50: 200 nM
[53]
  IC50: 316 nM
[54]
  IC50: 316 nM
[55]
  IC50: 200 nM
[56]
  IC50: 251 nM

## CC1=C(CN(O)C(N)=O)C2=C(C)C3(CC3)[C@@](C)(O)C(=O)C2=C1 [LP-184]
[3]
  IC50: < 10 nM
[4]
  IC50: 158 nM
[5]
  IC50: 15.8 nM
[6]
  IC50: 20 nM
[7]
  IC50: 100 nM
[8]
  IC50: < 10 nM
[9]
  IC50: 25.1 nM
[10]
  IC50: 126 nM
[11]
  IC50: 316 nM
[12]
  IC50: 31.6 nM
[13]
  IC50: 501 nM
[14]
  IC50: 398 nM
[15]
  IC50: 25.1 nM
[16]
  IC50: 25.1 nM
[17]
  IC50: 50.1 nM
[18]
  IC50: 200 nM
[19]
  IC50: < 10 nM
[1]
  IC50: 8800 nM
[20]
  IC50: 12.6 nM
[21]
  IC50: 63.1 nM
[22]
  IC50: 126 nM
[2]
  IC50: 210 nM
[23]
  IC50: 126 nM
[24]
  IC50: 316 nM
[25]
  IC50: 50.1 nM
[26]
  IC50: 1000 nM
[27]
  IC50: 251 nM
[28]
  IC50: 316 nM
[29]
  IC50: 31.6 nM
[30]
  IC50: 316 nM
[31]
  IC50: 200 nM
[32]
  Ratio IC50: 41.9
[33]
  TGI: Active
[34]
  IC50: 158 nM
[35]
  IC50: 31.6 nM
[36]
  IC50: 25.1 nM
[37]
  IC50: 100 nM
[38]
  IC50: 251 nM
[39]
  IC50: 39.8 nM
[40]
  IC50: 158 nM
[41]
  IC50: 15800 nM
[42]
  IC50: 126 nM
[43]
  IC50: 1260 nM
[44]
  IC50: 63.1 nM
[45]
  IC50: 15.8 nM
[46]
  IC50: 316 nM
[47]
  IC50: 398 nM
[48]
  IC50: 126 nM
[49]
  IC50: 398 nM
[50]
  IC50: 25.1 nM
[51]
  IC50: 398 nM
[52]
  IC50: 126 nM
[53]
  IC50: 126 nM
[54]
  IC50: 50.1 nM
[55]
  IC50: 31.6 nM
[56]
  IC50: 20 nM
